Screens deposited in PubChem BioAssay by The Scripps Research Institute Molecular Screening Center.
A selection: hits, their analogues and other compounds. The true share with any hit is near 3%.
TAAR1 ag: human TAAR1 agonism; 360,000 compounds, 0.99% hits; CHO RD-HGA16 TAAR1, Fluo-8 calcium fluorescence; vehicle wells 0%, saturating PEA agonist 100%; activation, % at 3 µM; Q96RJ0;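 active = activation above the mean activation of all test compounds in the run plus 3 SD, cut at about 38% in these data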
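Assay system – CHO-derived RD-HGA16 cells with stable Gα16 and human TAAR1 · Compound dosing – one-point dosing at 3 µM (nominal) · Incubation – 17-24 h seeding, 75 min 37 °C dye, 30 min RT · Measured by – kinetic Fluo-8 calcium fluorescence · Control set – DMSO vehicle as 0%, PEA at EC100 as 100% · Repeats – single well for each compound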
TAAR1 antag: antagonists of human TAAR1. Q96RJ0. CHO RD-HGA16 TAAR1, Fluo-8 calcium fluorescence, antagonist. inhibition, % at 3 µM. 360,000 compounds, 1.5% hits. AID 624466;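 active = inhibition above a per-plate cutoff, the mean inhibition of test compounds on that plate plus 3 SD, cut at about 49% in these data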;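 also: 0% = DMSO plus EC80 beta-PEA response and 100% = DMSO alone without agonist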
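Test system – hTAAR1-expressing CHO RD-HGA16 cells, Gα16-coupled · Reagent – β-PEA at EC80 concentration, post-compound challenge · Compound dosing – 3 µM, single point · Timing – 140 s kinetic read after compound, 140 s after agonist · Detection – Fluo-8 intracellular calcium dye fluorescence, real-time kinetic reads · Control set – DMSO and EC80 PEA controls · Repeats – n of 1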
CHRM4 antagonist: antagonists of human muscarinic M4 receptor (CHRM4); P08173; CHO-hM4 cells, ACh EC80, Fluo-8 calcium fluorescence; inhibition, % at 3 µM; 360,000 compounds, 0.73% hits; AID 624125;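 active = inhibition above its plate's cutoff, the mean inhibition of sample wells plus 3 SD, cut at about 27% in these data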;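 also: 0% = acetylcholine EC80 with DMSO and 100% = DMSO without agonist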
Target sequence (P08173 whole entry, looked up): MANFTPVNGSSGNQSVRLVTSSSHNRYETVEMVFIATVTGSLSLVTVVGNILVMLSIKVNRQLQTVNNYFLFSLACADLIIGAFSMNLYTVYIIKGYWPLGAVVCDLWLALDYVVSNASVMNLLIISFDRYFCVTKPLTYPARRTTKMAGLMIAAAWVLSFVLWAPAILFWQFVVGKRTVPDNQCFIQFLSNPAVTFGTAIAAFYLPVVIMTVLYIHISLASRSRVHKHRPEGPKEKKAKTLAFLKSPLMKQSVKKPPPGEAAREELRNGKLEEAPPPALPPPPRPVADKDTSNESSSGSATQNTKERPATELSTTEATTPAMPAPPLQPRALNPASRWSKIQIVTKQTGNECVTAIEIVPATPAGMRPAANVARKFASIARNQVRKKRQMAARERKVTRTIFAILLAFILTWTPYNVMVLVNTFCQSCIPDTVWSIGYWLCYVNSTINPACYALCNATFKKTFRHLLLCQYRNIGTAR
M4 PAM: CHRM4 positive allosteric modulation; P08173; activation, % at 3 µM; CHO-K1 hM4/Gqi5, Fluo-8 calcium fluorescence, ACh EC20; 0% = ACh EC20, 100% = maximal ACh; 360,000 compounds, 0.4% hits;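 active = activation above its plate's cutoff, the mean activation of sample wells plus 3 SD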
CHRM4 agonist: agonists of human muscarinic M4 receptor (CHRM4) | P08173 | CHO-K1 hM4/Gqi5, Fluo-8 calcium fluorescence; vehicle 0%, full acetylcholine response 100% | activation, % at 3 µM | 360,000 compounds, 0.14% hits | AID 624127;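 active = activation above the run mean over all test wells plus 3 SD, cut at about 32% in these data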;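 also: peak over basal fluorescence ratio per well then scaled between controls; 0% = DMSO wells and 100% = acetylcholine at EC100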
TAAR1 nonsel count: nonselective antagonism, TAAR1 counter-screen; inhibition, % at 3 µM; AID 651780; 2,400 compounds, 77% hits; counterscreen cell line, calcium fluorescence, antagonist mode; shares compounds with TAAR1 antag; in the data active = inhibition above about 22%;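 also: CHO-Ga16 host cells stimulated with ATP at an EC80 level; 0% = agonist EC80 plus vehicle and 100% = vehicle without agonist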
TAAR1 antag conf: human TAAR1 antagonism, confirmed; shares compounds with TAAR1 antag; TAAR1-expressing cells, fluorescence antagonist read-out; inhibition, % at 3 µM; 2,400 compounds, 40% hits; AID 651785; in the data active = inhibition above about 49%;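 also: CHO-Ga16 host cells challenged with agonist PEA near its EC80; 0% = agonist at EC80 plus vehicle and 100% = vehicle with no agonist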
Ga16 nonsel ag: nonselective Ga16 agonist in TAAR1 antagonist counter-screen. Ga16-expressing cells, calcium fluorescence, agonist counterscreen. AID 651953. activation, % at 3 µM. shares compounds with TAAR1 antag. 2,400 compounds, 18% hits; in the data active = activation above about 12%;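 also: 0% = vehicle wells and 100% = saturating stimulus response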
TAAR1 ag counter: activates human TAAR1 in antagonist counter-screen | shares compounds with TAAR1 antag | hTAAR1 cell line, fluorescence activation, agonist mode | activation, % at 3 µM | 2,400 compounds, 2% hits; in the data active = activation above about 37%;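 also: CHO cells stably expressing TAAR1 with calcium dye readout; 0% = DMSO vehicle and 100% = full agonist response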
* hit, by the source's call; / = no result shown.

SMILES	TAAR1 ag	TAAR1 antag	CHRM4 antagonist	M4 PAM	CHRM4 agonist	TAAR1 nonsel count	TAAR1 antag conf	Ga16 nonsel ag	TAAR1 ag counter
CC(=O)c1ccc(N2CCN(C(=O)/C=C/c3ccc(S(=O)(=O)N4CCOCC4)cc3)CC2)cc1	12	5	-2	2	2	/	/	/	/
COc1ccc(C(=O)/C=C/c2ccc(OCc3ccccc3)cc2)cc1CSCC(=O)O	13	62*	0	3	10	38*	54*	10	10
C[C@H]1CN([C@@H](C)CO)C(=O)Cc2cc(NC(=O)CCC(F)(F)F)ccc2O[C@H]1CN(C)C(=O)Nc1ccc(F)cc1	10	6	3	6	0	/	/	/	/
O=C(c1cc(-c2ccncc2)nc2ccc(Br)cc12)N1CCN(c2ccccn2)CC1	35	47	6	-11	15	/	/	/	/
CC(C)n1cc(C#N)c(N)n1	3	-2	-4	-7	10	/	/	/	/
O=C(Cc1cccs1)NNC(=O)c1ccccc1Cl	2	15	9	6	2	/	/	/	/
Cc1ccc2nc(-c3ccc(-c4cccc(Cl)c4)cc3)c(NCc3ccccc3)n2c1	7	64*	3	2	1	32*	28	0	1
CCOc1ccc(-c2ccc(/C=C3/C(=N)N4C=CSC4=NC3=O)o2)c([N+](=O)[O-])c1	5	5	3	0	2	/	/	/	/
COc1ccc2cc(C(=O)C3CCCN(C(=O)CSc4nnc(C)o4)C3)ccc2c1 (stereo unspecified)	0	103*	-12	-11	13	18	7	4	7
COc1ccc(S(=O)(=O)Nc2ccc3c(c2)C(=O)N([C@H](C)CO)C[C@H](C)[C@@H](CN(C)Cc2ccncc2)OCCCC[C@@H](C)O3)cc1	2	-9	-6	2	0	/	/	/	/
COc1ccccc1Nc1ncc(C(=O)N2CCN(Cc3ccc(OC)c(OC)c3OC)CC2)c2ccccc12	9	71*	13	-14	10	27*	45	5	4
CCN(CC)CCC(C)OC(c1ccccc1)c1ccccc1 (stereo unspecified)	13	-15	6	-22	2	/	/	/	/
CN1C(=O)[C@@]2(O[C@H]3C=CC=CN3C3=C2C(=O)CCC3)c2cc([N+](=O)[O-])ccc21	0	1	/	/	/	/	/	/	/
Cc1cc(Cl)ccc1NC(=O)CN1CCCC1	2	-11	8	0	1	/	/	/	/
COc1ccc(S(=O)(=O)N(C)CC(=O)NCc2ccc3c(c2)OCO3)cc1	2	0	-5	-5	0	/	/	/	/
O=C(NCc1ccccn1)c1cc(-c2ccncc2)nc2ccccc12	6	8	-7	3	11	/	/	/	/
COc1cc(CN2C(=O)C(CCc3ccccc3)ON=C2c2cnccn2)cc(OC)c1 (stereo unspecified)	2	50*	7	-6	8	/	/	/	/
O=C(Cc1ccc(Cl)cc1)Nc1cccc(-c2nnc(-c3ccco3)o2)c1	18	62*	5	-3	2	27*	40	11	11
Cc1ccc(S(=O)(=O)NC(=O)N2CCCC2)cc1	1	-23	-6	-1	0	/	/	/	/
Cc1ccc(NC(=O)c2cc(C(C)(C)C)nn2Cc2ccccc2)cc1	6	61*	6	-34	3	24*	42	5	1
CC(=O)N(c1nc2ccccc2s1)N1C(=O)c2ccccc2C1=O	1	-39	/	/	/	/	/	/	/
CN(CCc1ccccn1)C(=O)Nc1ccc(Cl)cc1	10	10	2	-4	2	/	/	/	/
Cc1ccc2nc(-c3ccccc3)cc(C(=O)N(C)CC(=O)Nc3ccccc3Br)c2c1	7	61*	12	-11	17	31*	56*	9	7
Brc1ccc(CN2CCN(c3ncc(Cc4ccccc4)cn3)CC2)cc1	3	-24	/	/	/	/	/	/	/
O=C(NCCO)OC1CC2CC1[C@H]1CCCCN1C2=O (stereo partly specified)	0	6	0	4	1	/	/	/	/
SMILES	TAAR1 ag	TAAR1 antag	CHRM4 antagonist	M4 PAM	CHRM4 agonist	TAAR1 nonsel count	TAAR1 antag conf	Ga16 nonsel ag	TAAR1 ag counter
O=C1N[C@@H](Cc2ccccc2)COC(=O)[C@H](Cc2ccc(F)cc2)CC/C=C/C[C@H]1CC(=O)N(CCO)Cc1ccccc1	27	66*	-3	-6	20	17	26	5	4
C[C@H](CO)N1C[C@H](C)[C@@H](CN(C)S(C)(=O)=O)OCc2cn(nn2)CCCC1=O	0	8	/	/	/	/	/	/	/
CCOC(=O)N1CCC(Nc2ccc(N3C(=O)C4CCCCC4C3=O)cc2[N+](=O)[O-])CC1 (stereo unspecified)	2	-26	-11	18	1	/	/	/	/
Cc1ccc(NC(=O)OCCN(C)C(=O)Nc2ccc(C)cc2C)c(C)c1	-1	-35	/	/	/	/	/	/	/
CCCc1c(C(=O)N/N=C/c2c[nH]c3ccccc23)nnn1-c1nonc1N	29	63*	-13	2	9	32*	47	12*	12
O=C(CC(=O)c1ccccc1)c1ccccc1	9	-20	-2	-1	-1	/	/	/	/
O=C(Nc1nc(-c2ccccc2)c(-c2ccccc2)s1)c1ccc(S(=O)(=O)N2CCCC2)cc1	6	107*	13	9	1	0	0	-1	-1
Cc1ccc(Nc2nc(-c3cccnc3)nc3ccccc23)cc1	-1	56*	7	-9	11	17	27	3	-1
COc1ccc(S(=O)(=O)Cc2ccc(C(=O)N3CCN(c4cccc(C)c4)C(C)C3)o2)cc1 (stereo unspecified)	4	59*	3	-13	17	31*	38	10	9
CC(C)(C)c1ccc(C(=O)OCCNC(=O)c2c(Cl)nc3ccccn23)cc1	26	73*	18	-13	14	29*	48	10	15
O=C(CCCSCCCC(=O)NN=Cc1ccccc1)NN=Cc1ccccc1	22	66*	2	-5	3	43*	56*	10	44*
C=CCn1c(=S)[nH]c2cc(C(=O)Nc3ccc(F)cc3)ccc2c1=O	18	62*	-2	-2	17	35*	38	15*	18
